Experiments:
[1] = molecular target: Fructose-1,6-bisphosphatase 1 (Rattus norvegicus, UniProt P19112, Q51K); assay: Concentration required for 50% Inhibition against (F16BP) Fructose-1,6-bisphosphatase in rat single mutant (Gln50Lys) enzyme using malachite green assay
Method in brief: (§1)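 Recombinant rat liver F16BPase (wild type or Gln50Lys/Gln55His double, Gln50Lys or Gln55His single mutants), expressed in E. coli BL21(DE3) and purified, 40 ng/well. Enzyme added to substrate plus compound with no preincubation. Final buffer was 50 mM HEPES pH 7.2, 100 mM KCl, 2 mM MgCl2, 2 mM EGTA, 1 mM DTT, 500 μM fructose-1,6-bisphosphate. Incubation 40 min at room temperature. Released phosphate read at 620 nm with ammonium molybdate/malachite green. Means of ≥3 experiments. Dose-response tested up to 10 μM.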

[2] = molecular target: T1, Fructose-1,6-bisphosphatase 1 (Rattus norvegicus, UniProt P19112, Q56H); assay: Concentration required for 50% Inhibition against (F16BP) Fructose-1,6-bisphosphatase in rat single mutant (Gln55His) enzyme using malachite green assay; method in brief: as §1
[3] = molecular target: T2, Fructose-1,6-bisphosphatase 1 (Rattus norvegicus, UniProt P19112); assay: Concentration required for 50% Inhibition against (F16BP) Fructose-1,6-bisphosphatase in rat wild type enzyme using malachite green assay; method in brief: as §1
T2 sequence (P19112 whole entry): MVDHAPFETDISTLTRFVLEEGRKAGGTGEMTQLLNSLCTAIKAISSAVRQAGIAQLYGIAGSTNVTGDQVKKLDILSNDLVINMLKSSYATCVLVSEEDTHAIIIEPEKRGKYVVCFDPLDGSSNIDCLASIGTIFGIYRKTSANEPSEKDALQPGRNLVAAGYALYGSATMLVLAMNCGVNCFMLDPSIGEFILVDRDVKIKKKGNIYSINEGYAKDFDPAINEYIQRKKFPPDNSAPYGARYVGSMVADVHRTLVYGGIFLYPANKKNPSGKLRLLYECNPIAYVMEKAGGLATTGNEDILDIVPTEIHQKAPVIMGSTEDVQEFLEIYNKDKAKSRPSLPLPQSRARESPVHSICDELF

[4] = molecular target: Fructose-1,6-bisphosphatase 1 (Rattus norvegicus, UniProt P19112, Q51K/Q56H); assay: Concentration required for 50% Inhibition against (F16BP) Fructose-1,6-bisphosphatase in rat double mutant (Gln50Lys Gln55His) enzyme using malachite green assay; method in brief: as §1
[5] = Inhibition of human recombinant wild type fructose-1,6-bisphosphatase (F16BP)
[6] = molecular target: T1, Fructose-1,6-bisphosphatase 1; assay: Concentration required for 50% Inhibition against (F16BP) Fructose-1,6-bisphosphatase in rat single mutant(Gln55His) enzyme using malachite green assay; method in brief: as §1

Chain of Fructose-1,6-bisphosphatase 1 (Rattus norvegicus, UniProt P19112, Q51K/Q56H) (P19112 2-363 Q51K/Q56H limits assumed): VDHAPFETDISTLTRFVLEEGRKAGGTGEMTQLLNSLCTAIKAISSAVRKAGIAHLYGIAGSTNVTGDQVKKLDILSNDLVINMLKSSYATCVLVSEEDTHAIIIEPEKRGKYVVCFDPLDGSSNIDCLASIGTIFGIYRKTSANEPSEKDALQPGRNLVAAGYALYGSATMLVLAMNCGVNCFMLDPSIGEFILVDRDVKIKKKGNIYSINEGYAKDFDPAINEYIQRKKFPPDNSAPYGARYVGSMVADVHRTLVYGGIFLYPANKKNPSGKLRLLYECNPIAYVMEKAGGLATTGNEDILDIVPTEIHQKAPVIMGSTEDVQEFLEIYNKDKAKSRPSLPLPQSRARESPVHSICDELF
Chain of Fructose-1,6-bisphosphatase 1 (Rattus norvegicus, UniProt P19112, Q51K) (P19112 2-363 Q51K limits assumed): as the sequence (P19112 2-363 Q51K/Q56H limits assumed) above, with H55Q counted along it
T1 sequence (P19112 2-363 Q56H limits assumed): as the sequence (P19112 2-363 Q51K/Q56H limits assumed) above, with K50Q counted along it

IC50 [1]	IC50 [2]	IC50 [3]	IC50 [4]	IC50 [5]	IC50 [6]	Compound
> 10 µM	2900 nM	> 10 µM	340 nM	–	–	CCOc1cc2ncnc(Nc3cccc(-c4csc(CO)n4)c3)c2cc1OCC
> 10 µM	3000 nM	> 10 µM	520 nM	930 nM	–	CCOc1cc2ncnc(Nc3cccc(-c4csc(C(N)=O)n4)c3)c2cc1OCC
> 10 µM	–	> 10 µM	790 nM	640 nM	3.8 µM	CCOc1cc2ncnc(Nc3cccc(-c4csc(C)n4)c3)c2cc1OCC

Source: ChEMBL document CHEMBL1135760, “Anilinoquinazoline inhibitors of fructose 1,6-bisphosphatase bind at a novel allosteric site: synthesis, in vitro characterization, and X-ray crystallography” (J Med Chem, 2002)
